Results from ChEMBL document CHEMBL1777667, “Synthesis and antibacterial activity of some binaphthyl-supported macrocycles containing a cationic amino acid” (2011).
Values after ≈ are worked out from the molar mass of the structure shown.

These compounds were tested on Staphylococcus aureus (assay: Antibacterial activity against Staphylococcus aureus ATCC 6538P by two fold dilution method). Settings: not given.
Assay type: functional
How it was run: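 Compounds dissolved in 10% methanol/water as stock, diluted in water, then serially twofold-diluted in LB across eight wells in triplicate. Overnight (14 h) LB culture grown at 37 °C, diluted 1 in 1,000 and added to wells. Media-only, no-compound and vancomycin controls were run. Operator was blinded. MIC read by eye as the concentration next to the first well of obvious growth.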

MIC | SMILES
62 mg/L | COC(=O)[C@@H]1CC=CCc2cc3ccccc3c(c2OC)-c2c(OC)c(cc3ccccc23)CC(NC(C)=O)C(=O)N[C@H](CCCCN)C(=O)N1.Cl (mixture of isomers; 21)
8 mg/L | COC(=O)[C@@H]1CC=CCc2cc3ccccc3c(c2OC)-c2c(OC)c(cc3ccccc23)CC(NC(C)=O)C(=O)N[C@H](CCCCN)C(=O)N1.Cl (mixture of isomers; 26)

More lines, now with the values behind:

SMILES | MIC
COC(=O)[C@@H]1CC=CCc2cc3ccccc3c(c2OC)-c2c(OC)c(cc3ccccc23)CC(NC(C)=O)C(=O)N[C@H](CCCCN)C(=O)N1.Cl (mixture of isomers; 1) | 16 mg/L
COC(=O)[C@@H]1C/C=C/Cc2cc3ccccc3c(c2OC)-c2c(OC)c(cc3ccccc23)CC(NC(C)=O)C(=O)N[C@H](CCCNC(=N)N)C(=O)N1.Cl (mixture of isomers; 24) | 62 mg/L
COC(=O)[C@@H]1CC=CCc2cc3ccccc3c(c2OC)-c2c(OC)c(cc3ccccc23)CC(NC(C)=O)C(=O)N[C@H](CCCCN)C(=O)N1.Cl (mixture of isomers; 25) | 31 mg/L

Same assay, conditions: Staphylococcus aureus, ATCC 6538P; read-out: MIC

MIC | SMILES
4 mg/L (≈ 5.33 µM) | C=CCc1cc2ccccc2c(-c2c(OC)c(CC(NC(C)=O)C(=O)N[C@H](CCCNC(=N)N)C(=O)N[C@@H](CC=C)C(=O)OC)cc3ccccc23)c1OC (some centres not stated)
4 mg/L (≈ 5.33 µM) | C=CCc1cc2ccccc2c(-c2c(OC)c(CC(NC(C)=O)C(=O)N[C@@H](CCCNC(=N)N)C(=O)N[C@@H](CC=C)C(=O)OC)cc3ccccc23)c1OC (some centres not stated)
> 250 mg/L | COC(=O)[C@@H]1C/C=C/Cc2cc3ccccc3c(c2OC)-c2c(OC)c(cc3ccccc23)CC(NC(C)=O)C(=O)N[C@H](CCCCNC(=O)OC(C)(C)C)C(=O)N1 (mixture of isomers)
> 250 mg/L | COC(=O)[C@@H]1C/C=C/Cc2cc3ccccc3c(c2OC)-c2c(OC)c(cc3ccccc23)CC(NC(C)=O)C(=O)N[C@@H](CCCCNC(=O)OCC2c3ccccc3-c3ccccc32)C(=O)N1 (mixture of isomers)
> 250 mg/L | COC(=O)[C@@H]1C/C=C/Cc2cc3ccccc3c(c2OC)-c2c(OC)c(cc3ccccc23)CC(NC(C)=O)C(=O)N[C@@H](C)C(=O)N[C@@H](CCCCN)C(=O)N1.Cl (mixture of isomers)

More lines, now with the values behind:

SMILES | MIC
COC(=O)[C@@H]1C/C=C/Cc2cc3ccccc3c(c2OC)-c2c(OC)c(cc3ccccc23)CC(NC(C)=O)C(=O)N[C@H](CCCNC(=N)NS(=O)(=O)c2c(C)c(C)c3c(c2C)CCC(C)(C)O3)C(=O)N1 (mixture of isomers) | 31 mg/L
COC(=O)[C@@H]1C/C=C/Cc2cc3ccccc3c(c2OC)-c2c(OC)c(cc3ccccc23)CC(NC(C)=O)C(=O)N[C@H](CCCNC(=N)N)C(=O)N1.Cl (mixture of isomers; 22) | 62 mg/L
